The text below walks through data of ChEMBL document CHEMBL4257512, “Synthesis and antiplasmodial activity of purine-based C-nucleoside analogues” (Medchemcomm, 2018).

Each structure is given as a SMILES string.

The test system of data set [1] is Plasmodium falciparum. The data set is described as follows: Antiplasmodial activity against chloroquine-sensitive Plasmodium falciparum 3D7 asynchronous cultures infected in human erythrocytes measured after 72 hrs by SYBR Green1 dye based fluorescence assay. Format: functional, organism-based. Particulars: 3D7, 72 h. The method, boiled down: (§1)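 Parasites kept in human erythrocytes at 5% hematocrit in RPMI-1640 (HEPES) with 0.5% AlbuMaxII, 0.2% glucose, 0.2% bicarbonate, 15 µM hypoxanthine, 37 °C, CO₂. Two-fold serial dilutions spanning 5 µM to 78 nM were applied to asynchronous cultures at 0.8-1% parasitaemia, 1% haematocrit, for 72 h. SYBR Green I lysis buffer was added for 2 h, with fluorescence read at Ex 485/Em 535 nm. IC50 was derived from DNA signal against drug-free controls.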

Data set [2] is described as follows: Resistance index, ratio of IC50 for chloroquine-resistant Plasmodium falciparum K1 asynchronous cultures infected in human erythrocytes to IC50 for chloroquine-sensitive Plasmodium falciparum 3D7 asynchronous cultures infected in human erythrocytes. Format: functional.
The test system of data set [3] is Plasmodium falciparum. The experiment in a line: Antiplasmodial activity against chloroquine-resistant Plasmodium falciparum K1 asynchronous cultures infected in human erythrocytes measured after 72 hrs by SYBR Green1 dye based fluorescence assay. Format: functional, organism-based. Particulars: K1, 72 h. Put shortly: as §1
Data set [4] can be described thus: Selectivity index, ratio of CC50 for African green monkey Vero cells to IC50 for chloroquine-sensitive Plasmodium falciparum 3D7 asynchronous cultures infected in human erythrocytes. The format is toxicity, cell-based. To be noted: read-out: Ratio CC50/IC50.
Data set [5] can be described thus: Selectivity index, ratio of CC50 for African green monkey Vero cells to IC50 for chloroquine-resistant Plasmodium falciparum K1 asynchronous cultures infected in human erythrocytes. Format: toxicity, cell-based. To be noted: read-out: Ratio CC50/IC50.
Data set [6] is described as follows: Cytotoxicity against African green monkey Vero cells after 3 days by resazurin dye based fluorescence assay. Format: cell-based. To be noted: chlorocebus sabaeus. Put shortly:
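VERO kidney cells kept in MEM with 15% FBS, 5% CO₂, 37 °C. Cells exposed to serial compound dilutions for three days. Then 10% resazurin added as viability marker. Fluorescence read at Ex 530 ± 25 nm / Em 590 ± 25 nm. Median cytotoxic concentration (CC₅₀) calculated from readings.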
A general note: The colour change of resazurin is a common sign of viable cells or microbes.

For data set [7], the system named is Plasmodium falciparum. The experiment in a line: Growth inhibition of Plasmodium falciparum D6 infected in human erythrocytes assessed as reduction in [3H]-isoleucine incorporation pretreated for 24 hrs followed by [3H]-isoleucine addition and measured after 18 hrs by liquid scintillation counting method. Format: functional, organism-based.
For data set [8], the system named is Plasmodium falciparum. The experiment in a line: Growth inhibition of Plasmodium falciparum ITG2 infected in human erythrocytes assessed as reduction in [3H]-isoleucine incorporation pretreated for 24 hrs followed by [3H]-isoleucine addition and measured after 18 hrs by liquid scintillation counting method. The format is functional, organism-based.

As for `CC1(C)O[C@H]2O[C@H]([C@H](CCO)n3cnc4c(N)ncnc43)[C@@H](OCc3ccccc3)[C@H]2O1`, the IC50 (in general, the concentration needed to halve the response being measured) in the data set on Plasmodium falciparum [1] was determined as 4.52 µM; with Plasmodium falciparum [3], 4.09 µM. Besides, the “Ratio IC50” value in data set [2] is on record as 1.29. Besides, the selectivity ratio in data set [4] was determined as 40.9; in data set [5] it was 31.5. Also, in data set [6], the midpoint of cytotoxicity, the CC50 at 72 h, lay at 148 µM.

With `CCOC(=O)C[C@@H]([C@H]1O[C@@H]2OC(C)(C)O[C@@H]2[C@H]1OCc1ccccc1)n1cnc2c(NCc3ccccc3)ncnc21`, the IC50 in the data set on Plasmodium falciparum [1] amounted to 1.61 µM; in the data set with Plasmodium falciparum [3], 1.14 µM. For the same compound, the “Ratio IC50” value in data set [2] came out at 0.7. The selectivity ratio in data set [4] stood at 35.7; in data set [5], 50.4. Besides, half-maximal cytotoxicity in data set [6] (CC50 at 72 h) was put at 57.5 µM.

Consider `CC1(C)O[C@H]2O[C@H]([C@H](CC(=O)O)n3cnc4c(N)ncnc43)[C@H](Oc3ccccc3N)[C@H]2O1`, for which the values for the IC50 in the data set on Plasmodium falciparum [1] and in the data set on Plasmodium falciparum [3] were 4.82 µM and 3.72 µM, respectively. Moreover, the selectivity ratio in data set [4] is 13.9; in data set [5] it was 18. Moreover, in data set [6], the CC50 (usually the concentration that lowers cell viability or growth by half) at 72 h amounted to 67.1 µM.

On to `CCOC(=O)CCn1cnc2c(N)ncnc21`, for which the IC50 in the data set with Plasmodium falciparum [1] is more than 5 µM.

As for `CC1(C)O[C@H]2O[C@H]([C@H](CCO)n3cnc4c(N)ncnc43)[C@H](OCc3ccccc3)[C@H]2O1`, the figures for the IC50 in the data set with Plasmodium falciparum [1] and in the data set with Plasmodium falciparum [3] were 4.31 µM and 4.99 µM, respectively. Moreover, the “Ratio IC50” value in data set [2] worked out at 1.15. Also, the selectivity ratio in data set [4] amounted to 22.5; in data set [5], 19.5. The CC50 at 72 h in data set [6] was found to be 97.1 µM.

With `CN(C/C=C/CN)C[C@H]1O[C@@H](n2cnc3c(N)ncnc32)[C@H](O)[C@@H]1O`, the IC50 with Plasmodium falciparum [7] and in the data set with Plasmodium falciparum [8] was 2 to 3 µM in each case.

As to `CCCCCCCCCCCCNc1ncnc2c1ncn2[C@@H](CC(=O)OCC)[C@H]1O[C@@H]2OC(C)(C)O[C@@H]2[C@H]1OCc1ccccc1`, the half-maximal inhibitory concentration (IC50) was determined as 0.88 µM in the data set with Plasmodium falciparum [1] and 1.13 µM in the data set on Plasmodium falciparum [3]. In data set [2], the “Ratio IC50” value stood at 1.28. The selectivity ratio in data set [4] worked out at 92.6; in data set [5] it was 72.1. The same compound registered a CC50 at 72 h in data set [6] of 81.5 µM.

In the case of `CC1(C)O[C@H]2O[C@H]([C@H](CCO)n3cnc4c(N)ncnc43)[C@H](Oc3ccccc3[N+](=O)[O-])[C@H]2O1`, the concentration for half-maximal inhibition (IC50) was found to be 3.62 µM with Plasmodium falciparum [1] and 4.7 µM in the data set on Plasmodium falciparum [3]. Besides, in data set [2], the “Ratio IC50” value came to 1.11. Also, the results for the selectivity ratio in data set [4] and in data set [5] were 37.1 and 33.3, respectively. Further, the CC50 at 72 h in data set [6] was 148 µM.

On to `CCOC(=O)C[C@H]([C@H]1O[C@@H]2OC(C)(C)O[C@@H]2[C@H]1Oc1ccccc1[N+](=O)[O-])n1cnc2c(N)ncnc21`, for which the IC50 was 4.24 µM in the data set on Plasmodium falciparum [1] and 4.25 µM with Plasmodium falciparum [3]. The “Ratio IC50” value in data set [2] is 1. For the same compound, the selectivity ratio worked out at 28.1 in data set [4] and 28 in data set [5]. In addition, the CC50 at 72 h in data set [6] is 119 µM.

As to `CCOC(=O)C[C@@H]([C@H]1O[C@@H]2OC(C)(C)O[C@@H]2[C@H]1Oc1ccccc1[N+](=O)[O-])n1cnc2c(N)ncnc21`, the IC50 stood at 3.56 µM with Plasmodium falciparum [1] and 4.93 µM in the data set on Plasmodium falciparum [3]. Further, the “Ratio IC50” value in data set [2] was 1.38. In addition, the selectivity ratio in data set [4] was determined as 27.1; in data set [5] it was 19.5. The same compound registered a CC50 at 72 h in data set [6] of 96.3 µM.

On to `CC1(C)O[C@H]2O[C@H]([C@@H](CCO)n3cnc4c(NCc5ccccc5)ncnc43)[C@H](OCc3ccccc3)[C@H]2O1`, for which the IC50 is 4.11 µM in the data set with Plasmodium falciparum [1] and 4.99 µM in the data set on Plasmodium falciparum [3]. The “Ratio IC50” value in data set [2] was found to be 1.21. Also, the selectivity ratio was determined as 18.2 in data set [4] and 15 in data set [5]. Half-maximal cytotoxicity in data set [6] (CC50 at 72 h) was put at 74.9 µM.

Take `CC1(C)O[C@H]2O[C@H]([C@H](CCO)n3cnc4c(NCc5ccccc5)ncnc43)[C@H](OCc3ccccc3)[C@H]2O1`: the IC50 turned out to be 3.99 µM in the data set on Plasmodium falciparum [1] and 4.44 µM in the data set on Plasmodium falciparum [3]. In addition, the “Ratio IC50” value in data set [2] came to 0.75. The selectivity ratio in data set [4] was 19.6; in data set [5], 25.8. Moreover, it took 61.2 µM to reach half-maximal cytotoxicity in data set [6] (CC50 at 72 h).

Consider `CCCCCCCCCCCCNc1ncnc2c1ncn2[C@H](CC(=O)OCC)[C@H]1O[C@@H]2OC(C)(C)O[C@@H]2[C@H]1OCc1ccccc1`, for which the IC50 in the data set with Plasmodium falciparum [1] stood at 1.01 µM; in the data set with Plasmodium falciparum [3], 2.57 µM. Besides, the “Ratio IC50” value in data set [2] is 2.54. Further, the selectivity ratio in data set [4] was 44.5; in data set [5] it was 17.5. In addition, the CC50 at 72 h in data set [6] turned out to be 45 µM.

For the compound `COC(=O)C[C@@H]([C@H]1O[C@@H]2OC(C)(C)O[C@@H]2[C@H]1OCc1ccccc1)n1cnc2c(N)ncnc21`, the IC50 in the data set on Plasmodium falciparum [1] came to 4.44 µM; in the data set with Plasmodium falciparum [3], 4.79 µM. For the same compound, the “Ratio IC50” value in data set [2] worked out at 1.07. In addition, the values for the selectivity ratio in data set [4] and in data set [5] were 15.4 and 14.3, respectively. Moreover, in data set [6], the CC50 at 72 h turned out to be 68.4 µM.

For the compound `CC(=O)c1ccc(-n2cnc3c(N)ncnc32)cc1`, the IC50 with Plasmodium falciparum [1] was more than 5 µM.

`COC(=O)C[C@H]([C@H]1O[C@@H]2OC(C)(C)O[C@@H]2[C@H]1OCc1ccccc1)n1cnc2c(N)ncnc21`: the results for the IC50 in the data set on Plasmodium falciparum [1] and with Plasmodium falciparum [3] were 4.12 µM and 4.09 µM, respectively. In addition, the “Ratio IC50” value in data set [2] is recorded as 0.99. For the same compound, the selectivity ratio in data set [4] is 20.9; in data set [5], 21.1. Also, half-maximal cytotoxicity in data set [6] (CC50 at 72 h) was put at 86.3 µM.

As for `CCOC(=O)C[C@H]([C@H]1O[C@@H]2OC(C)(C)O[C@@H]2[C@H]1OCc1ccccc1)n1cnc2c(NCc3ccccc3)ncnc21`, the IC50 came to 3.6 µM in the data set with Plasmodium falciparum [1] and 2.27 µM in the data set with Plasmodium falciparum [3]. Moreover, the “Ratio IC50” value in data set [2] was 0.63. For the same compound, the selectivity ratio in data set [4] is 14.8; in data set [5], 23.5. The compound further displayed a CC50 at 72 h in data set [6] of 53.3 µM.

On to `CCOC(=O)C[C@@H]([C@H]1O[C@@H]2OC(C)(C)O[C@@H]2[C@H]1Oc1ccccc1N)n1cnc2c(N)ncnc21`, for which the values for the IC50 in the data set on Plasmodium falciparum [1] and with Plasmodium falciparum [3] were 4.47 µM and more than 5 µM, respectively. Also, in data set [2], the “Ratio IC50” value was more than 1.11. For the same compound, the selectivity ratio in data set [4] is 20.1; in data set [5], less than 17.9. Also, the CC50 at 72 h in data set [6] is 89.7 µM.

In the data set with Plasmodium falciparum [1], `CC(O)c1ccc(-n2cnc3c(N)ncnc32)cc1` (stereo not given) registered a concentration for half-maximal inhibition (IC50) of more than 5 µM.

`CC1(C)O[C@H]2O[C@H]([C@@H](CCO)n3cnc4c(N)ncnc43)[C@H](Oc3ccccc3[N+](=O)[O-])[C@H]2O1`: the IC50 came to 3.13 µM in the data set with Plasmodium falciparum [1] and 2.37 µM with Plasmodium falciparum [3]. Further, the “Ratio IC50” value in data set [2] is on record as 0.9. Also, the figures for the selectivity ratio in data set [4] and in data set [5] were 11.5 and 12.7, respectively. In data set [6], this compound registered a CC50 at 72 h of 51.8 µM.
